ChEMBL document CHEMBL1131242, “6beta-Acetoxynortropane: a potent muscarinic agonist with apparent selectivity toward M2-receptors” (J Med Chem, 1998)
Residue numbers refer to the chain shown, from its start.

What was measured:
[1] = target: T1, Neuronal acetylcholine receptor; alpha4/beta2 (Rattus norvegicus, UniProt P09483+P12390); experiment: Inhibition of binding of [3H]nicotine to Nicotinic acetylcholine receptor alpha4-beta2 in rat cerebral cortical membranes; type: cell membranes, Membrane
Method in brief: (§1)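 Rat cerebral cortex membranes with 0.2 nM [3H]nicotine in HEPES binding buffer pH 7.4 containing 200 µM diisopropyl fluorophosphate. Incubation was 120 min at 0–4 °C, in triplicate. Nonspecific binding used 1 µM nicotine. Samples were filtered through polyethylenimine-soaked GF/B filters and counted.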

[2] = target: T1, Neuronal acetylcholine receptor; alpha4/beta2; experiment: (§2) The compound was evaluated for percentage inhibition of binding of [3H]- nicotine to Nicotinic acetylcholine receptor alpha4-beta2 in Rat Cerebral Cortical Membranes; type: protein-complex assay; method in brief: as §1
[3] = target: T2, Muscarinic acetylcholine receptor M1 (Rattus norvegicus, UniProt P08482); experiment: Inhibition of binding of [3H]quinuclidinyl benzilate to Muscarinic acetylcholine receptor M1 in rat cerebral cortical membranes at 100 uM concentration; type: cell membranes, Membrane
T2 sequence (P08482 whole entry): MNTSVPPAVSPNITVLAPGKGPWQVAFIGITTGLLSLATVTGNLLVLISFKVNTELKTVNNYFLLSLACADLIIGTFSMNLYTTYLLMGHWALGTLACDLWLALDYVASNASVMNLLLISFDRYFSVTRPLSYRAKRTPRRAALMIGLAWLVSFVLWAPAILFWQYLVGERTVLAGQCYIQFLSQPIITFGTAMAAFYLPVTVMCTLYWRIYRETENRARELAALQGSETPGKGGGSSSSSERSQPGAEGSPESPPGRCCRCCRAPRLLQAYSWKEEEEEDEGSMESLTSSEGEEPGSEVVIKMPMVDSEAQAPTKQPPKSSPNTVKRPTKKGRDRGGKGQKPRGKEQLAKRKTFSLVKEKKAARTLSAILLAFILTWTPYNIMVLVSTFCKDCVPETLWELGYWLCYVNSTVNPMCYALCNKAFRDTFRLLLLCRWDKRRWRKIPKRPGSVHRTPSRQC
Method in brief: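 Rat cortical membranes with 0.2 nM [3H]quinuclidinyl benzilate in HEPES pH 7.4 with 10 mM MgCl2 and 100 mM NaCl, 30 min at 37 °C, triplicate. Atropine 1 µM defined nonspecific binding. Percent inhibition was read at 100 µM test agent; mean ± SEM, n = 4.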

[4] = target: T3, Muscarinic acetylcholine receptor M3 (Homo sapiens, UniProt P20309); experiment: Inhibition of binding of [3H]quinuclidinyl benzilate to human Muscarinic acetylcholine receptor M3 in membranes of transfected CHO cells at 100 uM concentration; settings: Membrane
Target sequence in this assay (P20309 whole entry, looked up): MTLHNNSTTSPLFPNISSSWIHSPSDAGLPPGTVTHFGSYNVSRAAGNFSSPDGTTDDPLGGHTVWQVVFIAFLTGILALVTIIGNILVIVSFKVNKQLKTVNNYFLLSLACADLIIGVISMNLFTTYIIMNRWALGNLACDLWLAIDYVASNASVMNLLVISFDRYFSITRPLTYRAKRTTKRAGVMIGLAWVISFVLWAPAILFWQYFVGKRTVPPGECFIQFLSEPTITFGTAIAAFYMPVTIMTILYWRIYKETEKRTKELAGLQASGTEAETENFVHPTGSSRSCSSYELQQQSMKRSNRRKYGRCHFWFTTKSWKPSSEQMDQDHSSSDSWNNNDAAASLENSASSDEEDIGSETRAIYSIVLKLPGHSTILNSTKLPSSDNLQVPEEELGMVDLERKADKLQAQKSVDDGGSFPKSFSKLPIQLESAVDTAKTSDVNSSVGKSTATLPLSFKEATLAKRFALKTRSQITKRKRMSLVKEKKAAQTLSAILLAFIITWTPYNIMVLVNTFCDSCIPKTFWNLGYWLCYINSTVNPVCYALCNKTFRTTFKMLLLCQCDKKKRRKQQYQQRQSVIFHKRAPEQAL

[5] = target: T3, Muscarinic acetylcholine receptor M3; experiment: Inhibition of binding of [3H]quinuclidinyl benzilate to muscarinic receptors in membranes of CHO cells transfected with […] Muscarinic acetylcholine receptor M3; type: cell membranes; settings: concentration not given here
Target sequence in this assay (P20309 whole entry, looked up): as above

[6] = target: T2, Muscarinic acetylcholine receptor M1; experiment: The compound was evaluated for inhibition of binding of [3H]quinuclidinyl benzilate to Muscarinic acetylcholine receptor M1 in Rat Cerebral Cortical Membranes
Method in brief: (§3)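 Rat cerebral cortex membranes were homogenised in 50 mM Tris-HCl pH 7.4 and diluted in HEPES binding buffer. They were incubated with 0.2 nM [3H]quinuclidinyl benzilate in 20 mM HEPES pH 7.4 with 10 mM MgCl2 and 100 mM NaCl for 30 min at 37 °C, in triplicate. Nonspecific binding used 1 µM atropine. Filtration was followed by scintillation counting.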

[7] = target: T4, Muscarinic acetylcholine receptor M1 (Homo sapiens) (UniProt P11229); experiment: Percentage inhibition of binding of [3H]quinuclidinyl benzilate to […] Muscarinic acetylcholine receptor M1 transfected in membranes of CHO cells; type: cell membranes; settings: concentration not given here
T4 sequence (whole entry): T2 sequence (P08482 whole entry) with V5A, S254T, S309P, K320R, G337A, V413I

[8] = target: Muscarinic acetylcholine receptor M1 (Homo sapiens) (UniProt P11229); experiment: Inhibition of binding of [3H]quinuclidinyl benzilate to human Muscarinic acetylcholine receptor M1 in membranes of transfected CHO cells at 300 uM concentration; settings: Membrane
Target sequence in this assay (P11229 whole entry, looked up): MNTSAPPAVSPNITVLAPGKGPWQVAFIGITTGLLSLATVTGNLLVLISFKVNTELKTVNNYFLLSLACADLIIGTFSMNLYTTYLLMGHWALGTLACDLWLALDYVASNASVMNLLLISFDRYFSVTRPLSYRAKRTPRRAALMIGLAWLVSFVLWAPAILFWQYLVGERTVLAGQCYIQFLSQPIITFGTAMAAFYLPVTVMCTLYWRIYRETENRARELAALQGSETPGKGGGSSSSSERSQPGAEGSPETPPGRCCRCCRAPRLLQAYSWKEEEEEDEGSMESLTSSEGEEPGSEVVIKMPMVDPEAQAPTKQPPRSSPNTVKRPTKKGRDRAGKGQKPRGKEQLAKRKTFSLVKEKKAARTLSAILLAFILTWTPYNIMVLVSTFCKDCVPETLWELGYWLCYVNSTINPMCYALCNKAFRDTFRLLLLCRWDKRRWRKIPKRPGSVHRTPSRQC

[9] = target: T5, Muscarinic acetylcholine receptor M2 (Homo sapiens, UniProt P08172); experiment: Inhibition of binding of [3H]quinuclidinyl benzilate to muscarinic receptors in membranes of CHO cells transfected with Muscarinic acetylcholine receptor M2; type: cell membranes
T5 sequence (P08172 whole entry): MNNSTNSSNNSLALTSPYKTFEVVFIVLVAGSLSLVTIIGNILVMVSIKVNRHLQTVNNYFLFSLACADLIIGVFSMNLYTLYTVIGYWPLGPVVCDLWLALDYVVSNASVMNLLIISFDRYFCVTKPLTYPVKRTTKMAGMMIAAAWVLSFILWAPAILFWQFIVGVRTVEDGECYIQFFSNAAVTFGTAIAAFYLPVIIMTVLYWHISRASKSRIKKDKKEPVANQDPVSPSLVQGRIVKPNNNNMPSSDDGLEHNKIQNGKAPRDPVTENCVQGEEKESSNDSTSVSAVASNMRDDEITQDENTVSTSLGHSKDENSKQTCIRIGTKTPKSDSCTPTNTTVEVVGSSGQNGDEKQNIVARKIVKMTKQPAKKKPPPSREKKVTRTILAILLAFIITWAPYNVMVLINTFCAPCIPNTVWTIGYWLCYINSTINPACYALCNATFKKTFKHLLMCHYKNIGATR

[10] = target: T6, Muscarinic acetylcholine receptor M4 (Homo sapiens, UniProt P08173); experiment: Inhibition of binding of [3H]quinuclidinyl benzilate to muscarinic receptors in membranes of CHO cells transfected with Muscarinic acetylcholine receptor M4; type: cell membranes
T6 sequence (P08173 whole entry): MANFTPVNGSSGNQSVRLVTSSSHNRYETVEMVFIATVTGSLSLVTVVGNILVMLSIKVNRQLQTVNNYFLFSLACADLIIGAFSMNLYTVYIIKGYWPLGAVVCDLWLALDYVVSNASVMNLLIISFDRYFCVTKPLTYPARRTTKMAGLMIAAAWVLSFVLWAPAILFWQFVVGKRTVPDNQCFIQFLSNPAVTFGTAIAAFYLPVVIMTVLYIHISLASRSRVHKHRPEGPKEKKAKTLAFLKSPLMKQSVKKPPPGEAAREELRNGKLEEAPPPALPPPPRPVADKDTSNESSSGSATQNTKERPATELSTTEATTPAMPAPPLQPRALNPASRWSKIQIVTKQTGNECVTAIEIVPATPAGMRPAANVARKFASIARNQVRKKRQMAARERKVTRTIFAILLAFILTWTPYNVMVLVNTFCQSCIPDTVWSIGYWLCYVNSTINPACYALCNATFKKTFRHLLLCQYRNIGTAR

[11] = target: T3, Muscarinic acetylcholine receptor M3; experiment: Inhibition of binding of [3H]quinuclidinyl benzilate to muscarinic receptors in membranes of CHO cells transfected with Muscarinic acetylcholine receptor M3; type: cell membranes
Target sequence in this assay (P20309 whole entry): as the sequence (P20309 whole entry, looked up) above

[12] = target: Muscarinic acetylcholine receptor M4 (Homo sapiens) (UniProt P08173); experiment: Inhibition of binding of [3H]quinuclidinyl benzilate to Muscarinic acetylcholine receptor M4 in membranes of transfected CHO cells
[13] = target: Muscarinic acetylcholine receptor M2 (Homo sapiens) (UniProt P08172); experiment: Inhibition of binding of [3H]quinuclidinyl benzilate to Muscarinic acetylcholine receptor M2 in membranes of transfected CHO cells
[14] = target: T4, Muscarinic acetylcholine receptor M1 (Homo sapiens); experiment: Percentage inhibition of binding of [3H]quinuclidinyl benzilate to muscarinic receptors in membranes of CHO cells transfected with Muscarinic acetylcholine receptor M1; type: cell membranes; settings: concentration not given here
Method in brief: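 Membranes from CHO cells expressing human M1–M4 receptors in 25 mM sodium phosphate pH 7.4 with 5 mM MgCl2, 30 min at 37 °C, triplicate. [3H]quinuclidinyl benzilate was 0.2 nM for M1 and M3 and 0.1 nM for M2 and M4. Nonspecific binding used 10 µM atropine for M1 and 1 µM for the others.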

[15] = target: T2, Muscarinic acetylcholine receptor M1; experiment: Affinity versus [3H]oxotremorine M (agonist) binding to Muscarinic acetylcholine receptor M1 in Rat Cerebral Cortical Membranes, (Kd=[…])
[16] = target: T2, Muscarinic acetylcholine receptor M1; experiment: Inhibition of binding of [3H]oxotremorine M to Muscarinic acetylcholine receptor M1 in rat cerebral cortical membranes; type: cell membranes, Membrane
Method in brief: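 Agonist radioligand assay: rat cortical membranes with 2 nM [3H]oxotremorine M in 25 mM sodium phosphate pH 7.4 with 5 mM MgCl2, 2 h at 25 °C, in triplicate. Nonspecific binding used 5 µM atropine. Filtration followed by scintillation counting.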

[17] = target: Muscarinic acetylcholine receptor M3 (Rattus norvegicus) (UniProt P08483); settings: Membrane; 300 uM
[18] = target: T7, Neuronal acetylcholine receptor; alpha4/beta2 (Rattus norvegicus) (UniProt P09483+P12390); experiment: as §2; type: protein-complex assay; design: concentration or dose not given beside the values; settings: concentration not given here; method in brief: as §1
[19] = target: T8, Muscarinic acetylcholine receptor M1 (Rattus norvegicus) (UniProt P08482); experiment: Percentage inhibition of binding of [3H]quinuclidinyl benzilate to muscarinic acetylcholine receptor M1 in rat cerebral cortical membranes; type: cell membranes; design: concentration or dose not given beside the values; settings: Membrane, concentration not given here; method in brief: as §3
T8 sequence (whole entry): T2 sequence (P08482 whole entry)

[20] = target: T7, Neuronal acetylcholine receptor; alpha4/beta2 (Rattus norvegicus); experiment: Inhibition of binding of [3H]nicotine to Nicotinic acetylcholine receptor alpha4-beta2 in rat cerebral cortical membranes at 100 uM concentration; type: cell membranes; settings: Membrane
Method in brief: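 [3H]nicotine (0.2 nM) binding to rat cortical membranes, with 200 µM diisopropyl fluorophosphate, 120 min at 0–4 °C, triplicate. Nonspecific binding with 1 µM nicotine. Percent inhibition at 100 µM test agent; mean ± SEM, n = 4.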

[21] = target: T5, Muscarinic acetylcholine receptor M2; experiment: Inhibitory activity against [3H]quinuclidinyl Benzilate binding to Muscarinic acetylcholine receptor M2 in the absence of GTP
Method in brief: (§4)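 Membranes from CHO cells expressing human M2 receptor. Competition against 0.1 nM [3H]quinuclidinyl benzilate in 25 mM sodium phosphate pH 7.4, 5 mM MgCl2, without or with 10 μM GTP; 30 min at 37 °C, triplicate. Nonspecific binding with 1 μM atropine. Filtration, scintillation counting.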

[22] = target: T5, Muscarinic acetylcholine receptor M2; experiment: Inhibitory activity against [3H]quinuclidinyl Benzilate binding to Muscarinic acetylcholine receptor M2 in the presence of GTP; method in brief: as §4
[23] = target: T3, Muscarinic acetylcholine receptor M3; experiment: Percentage inhibition of binding of [3H]quinuclidinyl benzilate to muscarinic receptors in membranes of CHO cells transfected with Muscarinic acetylcholine receptor M3; type: cell membranes; settings: concentration not given here
Target sequence in this assay (P20309 whole entry, looked up): as above

[24] = target: Muscarinic acetylcholine receptor M1 (Homo sapiens) (UniProt P11229); experiment: Inhibitory activity against stimulation of [3H]inositol monophosphate accumulation in [3H]inositol-labelled CHO transfected cells mediated by Muscarinic acetylcholine receptor M1
Target sequence in this assay (P11229 whole entry, looked up): as the sequence (P11229 whole entry, looked up) above

[25] = target: T3, Muscarinic acetylcholine receptor M3; experiment: Inhibitory activity against stimulation of [3H]inositol monophosphate accumulation in [3H]inositol-labelled CHO transfected cells mediated by Muscarinic acetylcholine receptor M3
Target sequence in this assay (P20309 whole entry, looked up): as the sequence (P20309 whole entry, looked up) above

[26] = target: Muscarinic acetylcholine receptor M2 (Homo sapiens) (UniProt P08172); experiment: Inhibition of binding of 0.1 nM [3H]quinuclidinyl benzilate to Muscarinic acetylcholine receptor M2 in membranes of transfected CHO cells in the absence of GTP
[27] = target: Muscarinic acetylcholine receptor M2 (Homo sapiens) (UniProt P08172); experiment: Inhibition of binding of 0.1 nM [3H]quinuclidinyl benzilate to Muscarinic acetylcholine receptor M2 in membranes of transfected CHO cells in the presence of 10 uM GTP
[28] = target: Muscarinic acetylcholine receptor M4 (Homo sapiens) (UniProt P08173); experiment: Inhibitory activity against [3H]-cyclic AMP accumulation in CHO transfected cells mediated by Muscarinic acetylcholine receptor M4

T1 sequence (P09483 whole entry): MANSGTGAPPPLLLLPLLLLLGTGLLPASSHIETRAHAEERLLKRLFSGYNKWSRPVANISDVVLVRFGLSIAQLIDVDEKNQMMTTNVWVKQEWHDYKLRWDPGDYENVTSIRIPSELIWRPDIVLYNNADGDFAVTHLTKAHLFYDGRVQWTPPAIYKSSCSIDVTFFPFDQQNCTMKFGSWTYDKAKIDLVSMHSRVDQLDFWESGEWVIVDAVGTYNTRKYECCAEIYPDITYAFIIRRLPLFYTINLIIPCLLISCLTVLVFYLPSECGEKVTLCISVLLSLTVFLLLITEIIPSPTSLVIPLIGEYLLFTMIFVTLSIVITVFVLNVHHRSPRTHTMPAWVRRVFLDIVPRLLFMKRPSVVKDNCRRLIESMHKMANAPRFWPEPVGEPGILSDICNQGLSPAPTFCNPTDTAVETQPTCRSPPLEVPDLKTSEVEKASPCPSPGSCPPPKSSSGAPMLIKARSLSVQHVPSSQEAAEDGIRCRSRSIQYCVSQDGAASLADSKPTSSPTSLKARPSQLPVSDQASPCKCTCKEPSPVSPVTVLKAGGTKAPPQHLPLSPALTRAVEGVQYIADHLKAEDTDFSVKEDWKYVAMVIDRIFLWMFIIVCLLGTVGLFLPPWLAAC
T1 sequence (P12390 whole entry): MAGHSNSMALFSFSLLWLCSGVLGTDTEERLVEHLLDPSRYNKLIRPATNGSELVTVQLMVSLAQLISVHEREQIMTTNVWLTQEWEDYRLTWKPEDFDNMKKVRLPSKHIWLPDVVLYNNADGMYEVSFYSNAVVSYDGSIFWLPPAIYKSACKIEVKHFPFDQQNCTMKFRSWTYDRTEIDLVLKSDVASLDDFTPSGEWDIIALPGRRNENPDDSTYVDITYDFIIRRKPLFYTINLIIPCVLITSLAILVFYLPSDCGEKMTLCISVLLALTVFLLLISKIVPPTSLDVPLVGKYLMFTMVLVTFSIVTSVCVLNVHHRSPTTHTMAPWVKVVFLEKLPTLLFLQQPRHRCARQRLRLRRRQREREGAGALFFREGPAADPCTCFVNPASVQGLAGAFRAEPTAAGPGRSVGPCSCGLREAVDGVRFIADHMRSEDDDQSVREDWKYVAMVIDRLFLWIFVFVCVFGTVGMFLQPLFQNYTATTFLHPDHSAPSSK
Sequence of Muscarinic acetylcholine receptor M3 (Rattus norvegicus) (P08483 whole entry, looked up): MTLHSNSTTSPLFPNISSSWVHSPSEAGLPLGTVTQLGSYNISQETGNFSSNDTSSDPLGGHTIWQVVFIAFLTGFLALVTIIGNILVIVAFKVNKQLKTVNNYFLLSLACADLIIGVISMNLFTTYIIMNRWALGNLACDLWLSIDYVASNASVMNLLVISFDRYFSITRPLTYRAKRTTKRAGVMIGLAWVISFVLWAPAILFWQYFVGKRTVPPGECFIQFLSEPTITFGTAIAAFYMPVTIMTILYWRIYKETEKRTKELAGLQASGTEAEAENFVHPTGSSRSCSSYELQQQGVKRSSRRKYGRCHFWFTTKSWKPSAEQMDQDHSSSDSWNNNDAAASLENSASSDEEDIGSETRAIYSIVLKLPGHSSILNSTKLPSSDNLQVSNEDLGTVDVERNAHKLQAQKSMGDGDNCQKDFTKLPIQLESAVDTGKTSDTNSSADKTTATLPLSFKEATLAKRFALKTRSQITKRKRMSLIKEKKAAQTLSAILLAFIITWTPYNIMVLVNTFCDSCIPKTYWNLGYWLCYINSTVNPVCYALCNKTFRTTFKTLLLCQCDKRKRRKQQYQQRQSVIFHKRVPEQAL

`CC(=O)O[C@@H]1CCC2CCC1N2` (stereo not given in full) was tested, and the Ki [1] was 24000 nM and the Ki [2] was 24000 nM.

Molecule `COC(=O)C1=CCC2CCC1N2C` (stereo not given) has a Ki [3] of 25000 nM, an inhibition [4] of 28% and an inhibition [5] of 28%. For the same molecule, the Ki [6] was 25000 nM and the inhibition [7] was 26%.

For `COC(=O)C1CC2CCCC1N2` (stereo not given), the Ki [1] was 150 nM, the inhibition [8] was 24% and the Ki [9] was 480 nM. The Ki [10] was 7900 nM, the Ki [11] was 18000 nM and the Ki [12] was 7900 nM. It also gave a Ki [13] of 480 nM, an inhibition [14] of 24% and a Ki [15] of 260 nM. The Ki [16] was 260 nM and the Ki [2] was 150 nM.

`C[N+](C)(C)CCOC(N)=O` gave an inhibition [17] of 16%.

Work on `CC(=O)O[C@H]1CCC2CCC1N2` (stereo not given in full) yielded a Ki [1] of 32000 nM and a Ki [2] of 32000 nM.

`COC(=O)[C@H]1CC2NC1CC[C@@H]2OC(C)=O` (stereo not given in full) gave an inhibition [18] of 13%, an inhibition [19] of 1% and an inhibition [20] of 13%.

`COC(=O)C1CC2NC1CCC2=O` (stereo not given) gave an inhibition [18] of 15%, an inhibition [19] of 0% and an inhibition [20] of 15%.

In the case of `CC(=O)OC(C)C[N+](C)(C)C` (stereo not given) [METHACHOLINE], the IC50 [21] is reported as 380 nM, the Ki [9] is reported as 59 nM and the IC50 [22] is reported as 5200 nM. For the same molecule, the Ki [10] was 1600 nM, the Ki [12] was 1600 nM and the Ki [13] was 59 nM. For the same molecule, the inhibition [23] was 34%, the inhibition [14] was 8% and the EC50 [24] was 400 nM. The EC50 [25] was 120 nM, the IC50 [26] was 380 nM and the IC50 [27] was 5200 nM. It also gave an IC50 [28] of 700 nM.
